Reference: ChEMBL document CHEMBL1143394, “Benzopyridooxathiazepine derivatives as novel potent antimitotic agents” (Bioorg Med Chem, 2009)

What was measured:
[1] = tested on: P388; experiment: Antitumor activity against mouse P388 cells xenografted in B6D2F1 mouse assessed as survivality at 50 to 100 mg/kg, ip; assay type: functional; conditions: dose mg/kg 50-100, route intraperitoneal
[2] = tested on: L1210; experiment: Cell cycle arrest in mouse L1210 cells assessed as accumulation at S phase at 25 nM after 21 hrs by flow cytometry using propidium iodide staining; assay type: functional
How it was run: (§1)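 L1210 cells exposed to compound for 21 h (two doubling times), fixed in 70% ethanol, washed, stained 30 min at 20 °C in D-PBS with RNAse and propidium iodide; 10⁴ cells per sample analysed by flow cytometry for G1, S, G2+M and 8N (tetraploid) fractions.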

[3] = tested on: HT-29; experiment: Cytotoxicity against human HT29 cells after 96 hrs by MTA assay; assay type: functional
How it was run: (§2)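 Adherent DU145, HT29, A549, KB 3-1 and KB-A1 cells grown in RPMI 1640 with 10% FCS, 2 mM glutamine, antibiotics and HEPES pH 7.4. Seeded, grown 2 days, then exposed to compound 96 h (about 4 doubling times). MTT added for 4 h at 37 °C, formazan dissolved in DMSO, read at 540 nm. IC50 from linear regression on linear part of dose–response; triplicate.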

[4] = tested on: DU-145; experiment: Cytotoxicity against human DU145 cells after 96 hrs by MTA assay; assay type: functional; how it was run: as §2
[5] = Metabolic stability in mouse liver microsomes assessed as bioavailability; assay type: ADME, Microsome; conditions: read-out: Metabolic Bioavailability
[6] = Metabolic stability in human liver microsomes assessed as bioavailability; assay type: ADME, Microsome; conditions: read-out: Metabolic Bioavailability
[7] = Cytotoxicity against human KB-3-1 cells after 96 hrs by MTA assay; assay type: functional; how it was run: as §2
[8] = tested on: L1210; experiment: Cytotoxicity against mouse L1210 cells after 48 hrs by MTT assay; assay type: functional, cell-based; conditions: L1210, 48 h
How it was run: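 Murine L1210 cells in RPMI 1640 with 10% FCS, glutamine, antibiotics and HEPES pH 7.4, exposed 48 h to graded concentrations. MTT added for 4 h at 37 °C, formazan dissolved in DMSO, OD 540 nm. IC50 (50% OD reduction vs untreated controls) by linear regression on linear zone of dose–response; triplicate.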

[9] = tested on: P388; experiment: Antitumor activity against mouse P388 cells xenografted in B6D2F1 mouse assessed as survivality at 100 mg/kg, iv; assay type: functional
How it was run: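 P388 murine leukemia cells inoculated intraperitoneally (10⁶ cells/mouse) into B6D2F1 mice on day 0. Single intravenous dose given on day 1. Readout is percent T/C: median survival time of treated mice divided by median survival time of controls, ×100.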

[10] = tested on: L1210; experiment: Cell cycle arrest in mouse L1210 cells assessed as accumulation of tetraploid cells at 25 nM after 21 hrs by flow cytometry using propidium iodide staining; assay type: functional; how it was run: as §1
[11] = tested on: L1210; experiment: Cell cycle arrest in mouse L1210 cells assessed as accumulation at G1 phase at 25 nM after 21 hrs by flow cytometry using propidium iodide staining; assay type: functional; how it was run: as §1
[12] = Inhibition of tubulin polymerization
[13] = Cytotoxicity against adriamycin-resistant human KB-A1 cells after 96 hrs by MTA assay; assay type: functional; how it was run: as §2
[14] = tested on: P388; experiment: Antitumor activity against mouse P388 cells xenografted in B6D2F1 mouse at 100 mg/kg, iv relative to control; assay type: functional
How it was run: (§3)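 P388 leukaemia cells inoculated ip at 10⁶ cells/mouse into B6D2F1 mice on day 0; compound given once ip or iv on day 1. Result expressed as % T/C = median survival time of treated over untreated controls ×100.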

[15] = tested on: A549; experiment: Cytotoxicity against human A549 cells after 96 hrs by MTA assay; assay type: functional; how it was run: as §2
[16] = tested on: L1210; experiment: Cell cycle arrest in mouse L1210 cells assessed as accumulation at G2/M phase at 25 nM after 21 hrs by flow cytometry using propidium iodide staining; assay type: functional; how it was run: as §1
[17] = tested on: P388; experiment: Antitumor activity against mouse P388 cells xenografted in B6D2F1 mouse at 50 to 100 mg/kg, ip relative to control; assay type: functional; conditions: dose mg/kg 50-100; route intraperitoneal; how it was run: as §3
[18] = tested on: L1210; experiment: Cell cycle arrest in mouse L1210 cells assessed as accumulation at G1 phase at 50 nM after 21 hrs by flow cytometry using propidium iodide staining; assay type: functional; how it was run: as §1
[19] = tested on: L1210; experiment: Cell cycle arrest in mouse L1210 cells assessed as accumulation at S phase at 50 nM after 21 hrs by flow cytometry using propidium iodide staining; assay type: functional; how it was run: as §1
[20] = tested on: L1210; experiment: Cell cycle arrest in mouse L1210 cells assessed as accumulation at G2/M phase at 50 nM after 21 hrs by flow cytometry using propidium iodide staining; assay type: functional; how it was run: as §1
[21] = tested on: L1210; experiment: Cell cycle arrest in mouse L1210 cells assessed as accumulation of tetraploid cells at 50 nM after 21 hrs by flow cytometry using propidium iodide staining; assay type: functional; how it was run: as §1
[22] = tested on: L1210; experiment: Cell cycle arrest in mouse L1210 cells assessed as accumulation at G1 phase at 200 nM after 21 hrs by flow cytometry using propidium iodide staining; assay type: functional; how it was run: as §1
[23] = tested on: L1210; experiment: Cell cycle arrest in mouse L1210 cells assessed as accumulation of tetraploid cells at 200 nM after 21 hrs by flow cytometry using propidium iodide staining; assay type: functional; how it was run: as §1
[24] = tested on: L1210; experiment: Cell cycle arrest in mouse L1210 cells assessed as accumulation at G2/M phase at 200 nM after 21 hrs by flow cytometry using propidium iodide staining; assay type: functional; how it was run: as §1
[25] = tested on: L1210; experiment: Cell cycle arrest in mouse L1210 cells assessed as accumulation at S phase at 200 nM after 21 hrs by flow cytometry using propidium iodide staining; assay type: functional; how it was run: as §1
[26] = tested on: L1210; experiment: Cell cycle arrest in mouse L1210 cells assessed as accumulation at S phase at 100 nM after 21 hrs by flow cytometry using propidium iodide staining; assay type: functional; how it was run: as §1
[27] = tested on: L1210; experiment: Cell cycle arrest in mouse L1210 cells assessed as accumulation of tetraploid cells at 100 nM after 21 hrs by flow cytometry using propidium iodide staining; assay type: functional; how it was run: as §1
[28] = tested on: L1210; experiment: Cell cycle arrest in mouse L1210 cells assessed as accumulation at G2/M phase at 100 nM after 21 hrs by flow cytometry using propidium iodide staining; assay type: functional; how it was run: as §1
[29] = tested on: L1210; experiment: Cell cycle arrest in mouse L1210 cells assessed as accumulation at G1 phase at 100 nM after 21 hrs by flow cytometry using propidium iodide staining; assay type: functional; how it was run: as §1

Structure (SMILES): COc1ccc(CCN2C=CC=C3C2=Nc2ccccc2OS3(=O)=O)cc1
- Activity [1]: 61%
- Activity [2]: 3%
- Activity [3]: 10 nM
- Activity [4]: 17 nM
- bioavailability [5]: < 12%
- bioavailability [6]: < 12%
- Activity [7]: 16 nM
- IC50 [8]: 0.0095 µM
- Activity [9]: 41%
- Activity [10]: 60%
- Activity [11]: 4%
- INH [12]: 2.2 µM
- Activity [13]: 13.2 nM
- T/C [14]: 141%
- Activity [15]: 11.5 nM
- Activity [16]: 25%
- T/C [17]: 161%

Structure (SMILES): COc1ccccc1CCN1C=CC=C2C1=Nc1ccccc1OS2(=O)=O
- IC50 [8]: 14.8 µM

Structure (SMILES): COc1cc(CCN2C=CC=C3C2=Nc2ccccc2OS3(=O)=O)cc(OC)c1OC
- IC50 [8]: 27.7 µM

Structure (SMILES): COc1ccc(CCN2C=CC=C3C2=Nc2ccccc2NS3(=O)=O)cc1
- IC50 [8]: 0.3 µM

Structure (SMILES): COc1ccc(CCN2c3cc(C)ccc3OS(=O)(=O)c3cccnc32)cc1
- IC50 [8]: 22.5 µM

Structure (SMILES): COc1ccc(CN2c3ccccc3OS(=O)(=O)c3cccnc32)cc1
- IC50 [8]: 0.77 µM

Structure (SMILES): COc1cc([C@@H]2c3cc4c(cc3C[C@H]3COC(=O)[C@@H]32)OCO4)cc(OC)c1OC
- INH [12]: 2.4 µM

Structure (SMILES): COc1ccc(CCCN2C=CC=C3C2=Nc2ccccc2OS3(=O)=O)cc1
- IC50 [8]: 8.6 µM

Structure (SMILES): COc1ccccc1CCN1c2ccccc2OS(=O)(=O)c2cccnc21
- IC50 [8]: > 10 µM

Structure (SMILES): O=S1(=O)Oc2ccccc2N=C2C1=CC=CN2CCc1ccc(-c2ccccc2)cc1
- IC50 [8]: 5 µM

Structure (SMILES): O=S1(=O)Oc2ccccc2N=C2C1=CC=CN2CCc1cccc2ccccc12
- IC50 [8]: 9.6 µM

Structure (SMILES): COc1ccc(CCCN2c3ccccc3OS(=O)(=O)c3cccnc32)cc1
- IC50 [8]: 15.4 µM

Structure (SMILES): COc1ccc(CCN2c3cc(OC)ccc3OS(=O)(=O)c3cccnc32)cc1
- IC50 [8]: 11.2 µM

Structure (SMILES): COc1ccc(CCN2C=CC=C3C2=Nc2cc(Cl)ccc2OS3(=O)=O)cc1
- Activity [18]: 3%
- Activity [3]: 27.1 nM
- Activity [19]: 3%
- Activity [4]: 42.3 nM
- Activity [20]: 29%
- Activity [21]: 65%
- IC50 [8]: 0.027 µM

Structure (SMILES): O=S1(=O)Oc2ccccc2N=C2C1=CC=CN2CCc1ccc(OCc2ccccc2)cc1
- IC50 [8]: > 100 µM

Structure (SMILES): O=S1(=O)Oc2ccccc2N(CCc2cccc3ccccc23)c2ncccc21
- IC50 [8]: > 100 µM

Structure (SMILES): COc1ccc(CN2C=CC=C3C2=Nc2ccccc2OS3(=O)=O)cc1
- IC50 [8]: 3.2 µM

Structure (SMILES): COc1ccc(CCN2C=CC=C3C2=Nc2cc(OC)ccc2OS3(=O)=O)cc1
- Activity [22]: 8%
- Activity [4]: 116 nM
- Activity [23]: 59%
- IC50 [8]: 0.043 µM
- Activity [24]: 22%
- Activity [15]: 99.1 nM
- Activity [25]: 11%

Structure (SMILES): COc1cccc(CCN2C=CC=C3C2=Nc2ccccc2OS3(=O)=O)c1
- IC50 [8]: 0.8 µM

Structure (SMILES): COc1ccc(CCN2c3ccccc3OS(=O)(=O)c3cccnc32)cc1
- IC50 [8]: 26.5 µM

Structure (SMILES): O=S1(=O)Oc2ccccc2N=C2C1=CC=CN2CCc1ccc(O)cc1
- IC50 [8]: 0.6 µM

Structure (SMILES): COc1ccc(CCN2C=CC=C3C2=Nc2cc(C)ccc2OS3(=O)=O)cc1
- Activity [26]: 3%
- Activity [3]: 50.2 nM
- Activity [27]: 75%
- IC50 [8]: 0.037 µM
- Activity [28]: 17%
- Activity [29]: 4%

Structure (SMILES): COc1cc(CCN2c3ccccc3OS(=O)(=O)c3cccnc32)cc(OC)c1OC
- IC50 [8]: 36.8 µM
